ChEMBL document CHEMBL4823286, “Synthesis and evaluation of novel 2,4-diaminopyrimidines bearing a sulfoxide moiety as anaplastic lymphoma kinase (ALK) inhibition agents” (Bioorg Med Chem Lett, 2021)
pIC50: −log10 of the molar value.

What was measured:
[1] = system: BaF3; experiment: Antiproliferative activity against mouse BaF3 cells overexpressing ALK assessed as inhibition of cell proliferation measured by CCK8 assay; type: functional, cell-based
Outline: (§1)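 Cell proliferation inhibition; IC50 given as mean ± SD of three independent experiments.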

[2] = system: NCI-H2228; experiment: Antiproliferative activity against human NCI-H2228 cells assessed as inhibition of cell proliferation measured by CCK8 assay; type: functional, cell-based; outline: as §1

| pIC50 [1] | pIC50 [2] | SMILES |
| --- | --- | --- |
| 7.88 | 7.45 | CC[S+]([O-])c1ccccc1Nc1nc(Nc2ccc(N3CCN(C)CC3)cc2OC)ncc1Cl (centres undefined) |
| 7.10 | 6.47 | CC[S+]([O-])c1cc(F)ccc1Nc1nc(Nc2ccc(N3CCC(N(C)C)CC3)cc2OC)ncc1Cl (centres undefined) |
